B1: tRNA (parent)
chain: GUUCCGUUGGCGUAAUGGUAACGCGUCUCCCUCCUAAGGAGAAGACUGCGGGUUCGAGUCCCGUACGGAACG

Variants at the floor of the assay were thinned out.

Variants of B1 are the subject of this data set. In words: yeast fitness relative to wild type (ratio to wild type); higher = fitter; tRNA-Arg(CCU), competitive growth, 37 C, YPD. The procedure, abridged:
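Variants of the tRNA-Arg(CCU) gene were chemically synthesised with a 3% per-site mutation rate across 69 sites and placed at the native genomic locus in Saccharomyces cerevisiae. Six parallel replicates of the pooled strains were competed in YPD at 37°C for 24 hours, and gene amplicons from the start and end populations were read by 100-nucleotide paired-end sequencing. Darwinian fitness relative to wild type was derived from changes in genotype frequencies. Genotypes required ≥ 100 starting reads, and estimates < 0.5 were set to 0.5.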
With GUUCCGUUGGCGAAAUGGUAACGCGUGUCCCUCGUAAGGAGAAGACUCCGGGUUCGAGUCCCGUACGGAACG, the yeast fitness was not above 0.5. For the variant GUUCCGUUGGCGAAAUGGUAACGAGUCUCCCUCCUAAGGAGAAGUCUGCAGGUUCAAGUCCCGUACGGAACG, the yeast fitness is not above 0.5. For GUUCCGUUGGCGAAAUGGUAAGGCGUCUCCCUCCUAAGGAGAAGACUGCGGGUUCGAGGCCCGUUCGGAACG the value was not above 0.5; for GUUCCGUUGGCGAAAUGGUAACGCGUCUCCGUCCUAAGGAGAAGAGUGCGGGUUCGAGUCCCGUACGGCACG, not above 0.5; for GUUCCGUUGGCGAAAUGGUAACGCGUCUCCCUCCUAAGGAGAAGAGUGCGGGUUCGAGUCCCCUAAGGAACG, not above 0.5. In the case of GUUCCGUUGGCGAAAUGGUAAAGCGUCUCCCUCCUAAGGAGUAGACUGCGGGUUCGAGUCCCGUACGGAACG, the yeast fitness was determined as 0.582. On to GUUCCGUUGGCGAAAUGGUAACGCGUCUCCCUCCUAAGGAGAAGACUGUGGGUUCGAGUCCCGUACGGAACG, for which the yeast fitness was determined as 1.02. The result for GUUCCGUUGGCGAAAUGGUAACGCGUCUCCCUCCUAAGGAGAAGACUGAGGGUUCGAGUCCCGUACGGAACG reads 0.654; that for GUUCCGUUGGCGAAAUGGUAACGCGUCUCCCUCGUAAGGAGAAGCCUGCGGGUUCGCGUCCCGUACGGAACG, not above 0.5; that for GUUCCGUUGGCGAAAUGGUAAGGAGUCUCCCUCCUAAGGAGAAGAGUGCGGGUUUGAGUCCCGUACGGAACG, 0.551. With GUUCCGUUGGCGAAAUGGUAACGCGUCUCCCUCCUAAGGAGAAGACUGCGGGUUAGAGUCCCGUACGGAACG, the yeast fitness was found to be 0.648. For GUUCCGUUGGCGAAAUGGUAACGCGUAUCCCUCCUAAGGAGAAGACUGCGGGUUCGAGUCUCGUAUGGAACG, the yeast fitness was not above 0.5. GUUCCGUUGGCGAAAUGGUAACGCGUCUUCUUCCUAAGGAGAAGACUGCCGGUUCGAGUCCCGUACGGAACG: the yeast fitness stood at 0.508.

As for GUUCCGUUGGCGAAAUGGUAACGCGUCUCUCUCCUAAGGAGAAGACUGCGGGUUCGAGUCCCGUACGGAACG, the yeast fitness worked out at 0.802. GUUCCGUUGGCGAAAUGGUAACGCGUCUCGCUCCUAAGGAGAAGACUGCGGGUUCGAGUCCCGUACGGAACG: the yeast fitness was 0.584. The result for GUUCCGUUGGCGAAAUGGUAACGCGUCUCUCUCCUAAGCAGAAGACUGCGGGUUGGAGUCCCGUACGGAACG reads 0.545. For GUUCCGUUGGCGAAAUGGUAACGCGUGUCCCUCCUAAGGAGAAGACUGCGGGUUCGAGUCCCGUACGGAACG the value was 0.621; for GUUCCGUUGGCGAAAUGGUAACGCGUGUCCCUCCUAAGGAGACGUCUGCGGGUUCGAGUCCCGCACGGAACG, 0.582. The result for GUUCCGUUGGCGAAAUGGUAAAGCGUCUCCCUCCUUAGGAGAAGACUGCGGGUUCGAGUCCCGUACGGAACG reads not above 0.5. As to GUUCCGUUGGCGAAAUGGUAACGCGUUUCCCUCCUAAGGAGAAGACUGCGGGUUCGAGUCCCGCACGGAACG, the yeast fitness turned out to be 0.937. As for GUUCCGUUGGCGAAAUGGUAACGCGUCUCCGUCCUAAGGAGAAGACUGCGGGUUCGAGUCCCGUACGGAACG, the yeast fitness was found to be 1.05.

With GUUCCGUUGGCGAAAUGGUAACGCGUCUUCCUCCUAAGGAGAAGACUGCGGGUUCGAGUCCCGUACGGAACG, the yeast fitness was 0.786. For GUUCCGUUGGCGAAAUGGUAACGUGUCUCCCUCCUAAGGAGAAGACUGCGCGUUCGAGUCCCGUACGGAACG the value was 0.542; for GUUCCGUUGGCGAAAUGGUAACGCGUUUCCCUCCUACGGAGAAGACUGCGGGUUCGAGUCUCGUACGGAACG, not above 0.5; for GUUCCGUUGGCGAAAUGGUAACGCGUCUCCCUGCUAAGGGGAAGACUGCGGGUUCGAGUACCGUACGGAACG, not above 0.5. For GUUCCGUUGGCGAAAUGGUAACGCGUCUCCCUCCUAAGGAGAAGACUGCGGGUUCGAGUCCCGUACGGUACG the value was 0.984. For GUUCCGUUGGCGAAAUGGUAACGCGUCUCCCUCCUAAGGAGAAGGCUGCGGGUUCGAGUCCCGUCCGGAACG the value was 0.656; for GUUCCGUUGGCGAAAUGGUAACGCGUCUCCCUCCUAAGGAGAAGACUGCGGGUUCGAGUCACGUGCGGAACG, 0.544; for GUUCCGUUGGCGAAAUGGUAACGCGUCUCCAUCCUAAGGAGAAAACUGCGGGUUCGGGUCCCGUACGGAACG, not above 0.5.

With GUUCCGUUGGCGAAAUGGUAACGAGUCUCCCUCCUAAGGAGAAGCCUGCGGGUUCGAGUCCCGUACGGAACG, the yeast fitness was not above 0.5.

In the case of GUUCCGUUGGCGAAAUGGUAACGCGUCUCCCUCCUAAGGAGAAGACUGCGGGUUCGAGUCGCGUACGCAACG, the yeast fitness was not above 0.5. The result for GUUCCGUUGGCGAAAUGGUAACGCGUCUGCCUCCUAAGGAGAAGAGUGCGGGUUCGAGUCCCGUACGGAACG reads 0.583. Turning to GUUCCGUUGGCGAAAUGGUAACGCGUCUCCCUCCUAAGGAGAAGGCUGCGGGUUCGACUCCCGUACGGUUCG, the yeast fitness was 0.603.

As for GUUCCGUUGGCGAAAUGGUAAAGCGUCUACCUCCUAAGGACAAGACUGCCGGUUCGAGUCCCGUACGGAACG, the yeast fitness is not above 0.5. Take GUUCCGUUGGCGAAAUGGUAAGGAGUCUCCCUCCUAAGGAGAAGAGUGCGGGUUUGAGUCACGUACGGAACG: the yeast fitness is not above 0.5. The result for GUUCCGUUGGCGAAAUGGUAAAGCGUCUCCCUCCUAAGGAGAAGAUUGCGGGUUCGAGUCCCGUACGGAACG reads 0.633; that for GUUCCGUUGGCGAAAUGGUAACGCGUCUCAUUCCUAAGGAGACGACUGCGGGUUCGAGUCCCGUACGGAACG, 0.942.

As to GUUCCGUUGGCGAAAUGGUAACGCGUCUCUCUCCUAAGGAGAAGACUGCGGGUUGGACUCCCGUACGGAACG, the yeast fitness is 0.56.
